High-throughput results as filed in PubChem BioAssay.
Shown are actives, neighbours in structure and some others; about 1.8% of the full set was active somewhere.
CHRM4 antagonist = blocks acetylcholine activation of human M4 receptor | P08173 | CHO-hM4 cells, ACh EC80, Fluo-8 calcium fluorescence | inhibition, % at 3 µM | hit rate 0.73% among 360,000 | AID 624125;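 active = inhibition above its plate's cutoff, the mean inhibition of sample wells plus 3 SD, cut at about 27% in these data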;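 also: 0% = acetylcholine EC80 with DMSO and 100% = DMSO without agonist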
CHRM4 agonist = agonists of human muscarinic M4 receptor (CHRM4); hit rate 0.14% among 360,000; activation, % at 3 µM; CHO-K1 hM4/Gqi5, Fluo-8 calcium fluorescence; vehicle 0%, full acetylcholine response 100%; AID 624127;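 active = activation above the run mean over all test wells plus 3 SD, cut at about 32% in these data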;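 also: peak over basal fluorescence ratio per well then scaled between controls; 0% = DMSO wells and 100% = acetylcholine at EC100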
M5 PAM = positive allosteric modulators of human muscarinic M5 receptor. activation, % at 3 µM. CHO-K1 hM5, Fluo-8 calcium, ACh EC20 PAM; 0% = ACh EC20, 100% = ACh EC100. hit rate 0.3% among 360,000. P08912;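 active = activation above the run cutoff, the mean activation of all test compounds plus 3 SD, cut at about 18% in these data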
Target sequence (P08912 whole entry, looked up): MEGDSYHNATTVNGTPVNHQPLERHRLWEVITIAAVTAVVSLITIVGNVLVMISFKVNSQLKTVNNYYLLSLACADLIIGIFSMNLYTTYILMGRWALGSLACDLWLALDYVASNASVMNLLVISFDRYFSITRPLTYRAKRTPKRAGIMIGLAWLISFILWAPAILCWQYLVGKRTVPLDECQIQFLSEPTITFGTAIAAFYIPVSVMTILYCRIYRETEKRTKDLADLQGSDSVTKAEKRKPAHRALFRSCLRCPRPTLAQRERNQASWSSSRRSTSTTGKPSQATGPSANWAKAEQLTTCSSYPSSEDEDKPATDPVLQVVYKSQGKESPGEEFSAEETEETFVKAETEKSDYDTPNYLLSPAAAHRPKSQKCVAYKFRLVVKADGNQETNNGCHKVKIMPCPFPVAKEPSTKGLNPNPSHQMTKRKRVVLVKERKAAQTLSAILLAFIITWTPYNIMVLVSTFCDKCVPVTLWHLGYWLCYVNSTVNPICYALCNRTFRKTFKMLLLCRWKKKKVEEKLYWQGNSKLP
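Assay system: CHO-K1 hM5 cells / Incubation: Fluo-8 loading 80 min at 37 °C plus 30 min room temperature / Technique: Fluo-8 calcium dye fluorescence, kinetic read / Repeats: single replicate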
M5 antag = CHRM5 antagonism in calcium assay. hit rate 0.59% among 360,000. AID 624040. CHO-hM5 cells, Fluo-8 calcium fluorescence, ACh EC80. inhibition, % at 3 µM;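 active = inhibition above a per-plate cutoff, the mean of that plate's test compounds plus 3 SD, cut at about 27% in these data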;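 also: 0% = acetylcholine EC80 with DMSO and 100% = DMSO without agonist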
CHRM5 agonist = agonists of human muscarinic M5 receptor (CHRM5); AID 624037; hit rate 0.19% among 360,000; P08912; activation, % at 3 µM; CHO-K1 hM5 cells, Fluo-8 calcium fluorescence; 0% DMSO wells, 100% maximal acetylcholine response;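 active = activation above the run's mean over test compounds plus 3 SD, cut at about 23% in these data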;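 also: signal is peak over basal fluorescence ratio across the kinetic read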
CHRM4 PAM = CHRM4 positive allosteric modulation; P08173; CHO-K1 hM4/Gqi5, Fluo-8 calcium fluorescence, ACh EC20; 0% = ACh EC20, 100% = maximal ACh; activation, % at 3 µM; hit rate 0.4% among 360,000;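 active = activation above its plate's cutoff, the mean activation of sample wells plus 3 SD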
An asterisk follows results filed as active.

SMILES	CHRM4 antagonist	CHRM4 agonist	M5 PAM	M5 antag	CHRM5 agonist	CHRM4 PAM
Cc1c(OC(C(=O)O)c2ccccc2)ccc2c(-c3ccccc3)cc(=O)oc12 (configuration not stated)	2	3	-12	19	-6	14
CCOc1cc(/C=C/C(=O)c2ccc(OC)c(CN3CCOCC3)c2)cc(Br)c1O	0	33*	-6	5	10	-14
Cc1ccc2nc(SCC(=O)NCC3CCCO3)c(C#N)cc2c1 (configuration not stated)	-2	0	2	-13	-4	4
CC(=O)c1ccc(N2CCN(C(=O)c3ccc(C(=O)c4ccccc4)cc3)CC2)cc1	-6	3	-4	5	0	-2
O=C(NCc1ccncc1)C(=O)Nc1nc2ccccc2s1	6	1	-2	-3	1	9
C=CCSc1nnc2nc3c(nn12)c1cc(C)ccc1n3CC=C	-21	1	41*	-11	-2	10
Cc1ccc(NC(=O)CCNC(=O)c2ccco2)cc1	3	1	13	1	-1	19
CCOC(=O)C1CCN(C(=O)CCc2nnc3ccc(N4CCN(C)CC4)nn23)CC1	-14	1	5	0	-6	4
O=C(Cc1ccc(F)cc1)Nc1ccc(Cl)cn1	17	5	49*	30*	0	15*
CC(C)(C)c1ccc(C(O)c2ncc(-c3ccc4ccccc4c3)[nH]2)cc1 (configuration not stated)	1	0	-5	6	-1	2
O=C(CCC1CCCC1)NCc1cccs1	21	0	2	-1	-2	20*
COc1ccc(C(C)NS(=O)(=O)Cc2ccccc2)cc1 (configuration not stated)	7	0	-10	-3	2	-6
CCOC(=O)c1c(C)[nH]c(C(=O)CN2C(=O)NC(C)(c3ccc(C)cc3)C2=O)c1C (configuration not stated)	-3	21	2	5	27*	9
O=C(NC1CCCCC1)N1CCC(c2nc(-c3ccc(S(=O)(=O)N4CCCC4)cc3)no2)CC1	2	2	-1	-8	4	21
CCOc1ccc(C2C(C#N)=C(N)SC(N)=C2C#N)cc1OCC	5	6	-3	4	5	1
CN(C)S(=O)(=O)c1ccc(NC(=O)c2cc(-c3cccs3)nc3ccccc23)cc1	34*	22	-21	23	3	-38
COCCCN1C(=O)C(=O)/C(=C(/O)c2ccc(S(=O)(=O)N3CCOCC3)cc2)C1c1cccc(Cl)c1 (configuration not stated)	4	-1	1	10	-3	-4
COc1cc(/C=C2\SC(=S)N(NC(=O)c3ccccc3O)C2=O)ccc1O	20	33*	-12	21	20	-18
COc1ccc(N=Nc2ccc(O)c3ncccc23)cc1	-5	1	6	1	6	-2
O=C(O)C(c1ccccc1)N1C(=O)/C(=C\c2ccc(O)c(O)c2)SC1=S (configuration not stated)	15	35*	-7	2	17	-23
CNC(=O)C[C@H]1C(=O)N(c2ccc(OC)cc2)C[C@@H]1C	-9	1	0	1	0	1
Cc1ccccc1NC(=O)Cc1nc(CSc2nnc(-c3ccc4c(c3)OCO4)o2)cs1	0	10	-14	12	0	-6
N#C/C(=C/c1ccc(N2CCCCC2)o1)C(=O)Nc1ccc2ccccc2c1	84*	181*	-21	91*	457*	-23
CCN(CC)S(=O)(=O)c1ccc(C(=O)N2CCN(C(=O)c3ccco3)CC2)cc1	6	1	-3	14	0	1
CC(=O)c1ccc(S(=O)c2ccccc2)cc1 (configuration not stated)	-3	2	2	0	-5	34*
SMILES	CHRM4 antagonist	CHRM4 agonist	M5 PAM	M5 antag	CHRM5 agonist	CHRM4 PAM
Cc1ccc(NC(=O)CCNC(=O)c2ccccc2Cl)nc1	3	1	-1	-2	-2	-3
COc1ccc(C)cc1N(CC(=O)Nc1cccnc1)S(=O)(=O)c1ccccc1	4	14	-18	29*	2	-7
O=C(NC(Cc1ccccc1)C(=O)O)/C(=C/c1ccc(Br)cc1)NC(=O)c1ccc(Br)o1 (configuration not stated)	-1	0	-5	9	-4	19*
CCCCCc1c(-c2ccc(Cl)cc2)ncn1CCc1ccccc1OC	-10	0	0	3	-1	-4
Cn1c(-c2ccc3c(c2)OCO3)cnc1NCc1cccc(Cl)c1	32*	2	-20	12	-7	-25
COc1ccc(COc2ccccc2C(=O)NCc2ccccc2)cc1F	19	14	-19	28*	4	-15
CCNC(=O)c1ccc(CSc2nc3ccccc3s2)cc1	-3	16	-12	34*	-1	-8
O=C(COC(=O)c1ccccc1O)NC12CC3CC(CC(C3)C1)C2	13	2	-11	2	2	-5
O=C(Cn1c(=O)c2cccn2c2ccc(F)cc21)N1CCN(c2ccc(F)cc2)CC1	3	2	-10	28*	-2	-5
O=C1NC[C@H](Cc2ccccc2)N(CC2CCN(CCCCc3ccccc3)CC2)C1=O	14	1	-7	10	2	-8
Nc1c(C(=O)N/N=C/c2ccc(F)cc2)oc2nc(-c3ccccc3)cc(-c3ccco3)c12	0	1	-4	12	-4	-2
CCCCN(C)C(=O)c1cccc(OC2CCN(CC(C)(C)C)CC2)c1	2	2	-5	2	-21	-3
CC1(C(=O)Nc2ccc3c(c2)OCO3)CCN1Cc1csc2ccccc12 (configuration not stated)	11	3	-20	13	-3	-12
CCOc1ccccc1N(CC(=O)NCC1CCCO1)C(=O)CCC(=O)Nc1ccccn1 (configuration not stated)	-1	1	1	42*	-2	12
CCCCC(=O)N(C)c1c(CC)nc2c(OCC(N)=O)cccn12	-2	0	-1	5	0	0
CCOC(=O)/C(=C\c1cccnc1)C(=O)c1cc(C(C)=O)c(Nc2ccccc2)s1	46*	5	1	10	-5	-3
COc1ccc(Cl)cc1C(=O)NNC(=O)CCNS(=O)(=O)c1ccccc1	3	1	-4	16	-2	-1
Cc1cccc(OCC(=O)Nc2ccc(N3CCN(C(=O)c4ccco4)CC3)cc2)c1	12	28	-26	27*	10	-10
COc1ccc(CN(CC(=O)NCc2ccc3c(c2)OCO3)C(=O)c2csnn2)cc1	3	4	0	2	-2	-6
